Test results published in ChEMBL document CHEMBL1629657, “In vitro antimicrobial activity of a new cephalosporin, ceftaroline, and determination of quality control ranges for MIC testing” (2009).
Values after ≈ are worked out from the molar mass of the structure shown.

Key:
Format in all cases: functional
Providencia rettgeri = experiment: Antimicrobial activity against Proteus rettgeri by broth microdilution method
In short: (§1)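 Clinical isolates were tested by CLSI broth microdilution in unsupplemented cation-adjusted Mueller-Hinton broth. The read-out was the MIC, reported as MIC90 (μg/ml) per species or phenotypic group. Ceftriaxone, levofloxacin and imipenem were run in parallel as comparators.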

Streptococcus viridans = experiment: Antimicrobial activity against Streptococcus viridans group clinical isolate by broth microdilution method
In short: (§2)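 Streptococcal isolates were tested by CLSI broth microdilution in cation-adjusted Mueller-Hinton broth supplemented with 3% lysed horse blood. The read-out was the MIC, with MIC90 (μg/ml) reported per group. Ceftriaxone, levofloxacin and imipenem served as comparators.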

Streptococcus pneumoniae [1] = experiment: Antimicrobial activity against penicillin-susceptible Streptococcus pneumoniae by broth microdilution method; in short: as §2
Escherichia coli = experiment: Antimicrobial activity against ESBL-positive Escherichia coli by broth microdilution method; in short: as §1
Staphylococcus aureus [2] = experiment: Antimicrobial activity against methicillin-resistant Staphylococcus aureus by broth microdilution method
In short: (§3)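 Isolates of the stated resistance phenotype were tested by CLSI broth microdilution in unsupplemented cation-adjusted Mueller-Hinton broth. Ceftaroline was compared with ceftriaxone, levofloxacin and imipenem. Activity was expressed as MICs (MIC90 in μg/ml).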

Streptococcus pneumoniae [3] = experiment: Antimicrobial activity against penicillin-intermediate Streptococcus pneumoniae by broth microdilution method
In short: (§4)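 CLSI broth microdilution in cation-adjusted Mueller-Hinton broth with 3% lysed horse blood, against streptococcal clinical isolates of the stated phenotype. Ceftaroline was compared with ceftriaxone, levofloxacin and imipenem. Activity was expressed as MICs (MIC90 in μg/ml).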

Providencia stuartii = experiment: Antimicrobial activity against Proteus stuartii by broth microdilution method; in short: as §1
Morganella morganii = experiment: Antimicrobial activity against Morganella morganii by broth microdilution method; in short: as §1
Klebsiella pneumoniae [4] = experiment: Antimicrobial activity against ESBL-positive Klebsiella pneumoniae by broth microdilution method; in short: as §1
Haemophilus influenzae [5] = experiment: Antimicrobial activity against beta-lactamase-positive Haemophilus influenzae by broth microdilution method
In short: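 H. influenzae isolates were tested by CLSI broth microdilution using Haemophilus test medium. The MIC was read and MIC90 (μg/ml) reported for the group. Ceftriaxone, levofloxacin and imipenem served as comparators.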

Shigella sp. = experiment: Antimicrobial activity against Shigella spp. by broth microdilution method; in short: as §1
Salmonella sp. = experiment: Antimicrobial activity against Salmonella spp. by broth microdilution method; in short: as §1
Klebsiella pneumoniae [6] = experiment: Antimicrobial activity against ESBL-negative Klebsiella pneumoniae by broth microdilution method; in short: as §1
Streptococcus pyogenes [7] = experiment: Antimicrobial activity against macrolide-resistant Streptococcus pyogenes by broth microdilution method; in short: as §4
Enterococcus faecalis [8] = experiment: Antimicrobial activity against Enterococcus faecalis by broth microdilution method; in short: as §1
Pseudomonas aeruginosa [9] = experiment: Antimicrobial activity against Pseudomonas aeruginosa by broth microdilution method; in short: as §1
Proteus mirabilis = experiment: Antimicrobial activity against Proteus mirabilis by broth microdilution method; in short: as §1
Streptococcus pyogenes [10] = experiment: Antimicrobial activity against macrolide-susceptible Streptococcus pyogenes by broth microdilution method; in short: as §4
Moraxella catarrhalis = experiment: Antimicrobial activity against Moraxella catarrhalis by broth microdilution method; in short: as §1
Haemophilus influenzae [11] = experiment: Antimicrobial activity against beta-lactamase-negative ampicillin resistant Haemophilus influenzae by broth microdilution method
In short: (§5)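 CLSI broth microdilution in Haemophilus test medium (cation-adjusted Mueller-Hinton base) against clinical H. influenzae isolates of the stated phenotype. Ceftaroline was compared with ceftriaxone, levofloxacin and imipenem. Activity was expressed as MICs (MIC90 in μg/ml).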

Haemophilus influenzae [12] = experiment: Antimicrobial activity against beta-lactamase-negative Haemophilus influenzae by broth microdilution method; in short: as §5
Listeria monocytogenes = experiment: Antimicrobial activity against Listeria monocytogenes by broth microdilution method; in short: as §1
Staphylococcus [13] = experiment: Antimicrobial activity against methicillin-susceptible coagulase-negative Staphylococcus by broth microdilution method; in short: as §1
Klebsiella aerogenes = experiment: Antimicrobial activity against ESBL-negative Enterobacter aerogenes by broth microdilution method; in short: as §1
Serratia marcescens = experiment: Antimicrobial activity against Serratia marcescens by broth microdilution method; in short: as §1
[14] = tested on: Stenotrophomonas maltophilia; experiment: Antimicrobial activity against Stenotrophomonas maltophilia by broth microdilution method; in short: as §1
Staphylococcus aureus [15] = experiment: Antimicrobial activity against methicillin-susceptible Staphylococcus aureus by broth microdilution method; in short: as §1
Streptococcus agalactiae = experiment: Antimicrobial activity against Streptococcus agalactiae by broth microdilution method; in short: as §2
Enterococcus faecium [16] = experiment: Antimicrobial activity against Enterococcus faecium by broth microdilution method; in short: as §1
Enterococcus faecalis [17] = experiment: Antimicrobial activity against vancomycin-susceptible Enterococcus faecalis by broth microdilution method; in short: as §1
Burkholderia cepacia = experiment: Antimicrobial activity against Burkholderia cepacia by broth microdilution method; in short: as §1
Streptococcus pneumoniae [18] = experiment: Antimicrobial activity against penicillin-resistant Streptococcus pneumoniae by broth microdilution method; in short: as §4
Staphylococcus aureus [19] = experiment: Antimicrobial activity against vancomycin-intermediate Staphylococcus aureus by broth microdilution method; in short: as §1
Corynebacterium jeikeium = experiment: Antimicrobial activity against Corynebacterium jeikeium by broth microdilution method; in short: as §1
Enterococcus faecium [20] = experiment: Antimicrobial activity against vancomycin-susceptible Enterococcus faecium by broth microdilution method; in short: as §1
Streptococcus pneumoniae [21] = experiment: Antimicrobial activity against levofloxacin-resistant Streptococcus pneumoniae by broth microdilution method; in short: as §4
Proteus vulgaris = experiment: Antimicrobial activity against Proteus vulgaris by broth microdilution method; in short: as §1
Enterobacter cloacae = experiment: Antimicrobial activity against ESBL-negative Enterobacter cloacae by broth microdilution method; in short: as §1
Staphylococcus aureus [22] = experiment: Antimicrobial activity against vancomycin-resistant Staphylococcus aureus by broth microdilution method; in short: as §3
Staphylococcus [23] = experiment: Antimicrobial activity against methicillin-resistant coagulase-negative Staphylococcus by broth microdilution method; in short: as §3
Pseudomonas aeruginosa [24] = experiment: Antimicrobial activity against multidrug resistant Pseudomonas aeruginosa by broth microdilution method; in short: as §3

C[C@@H](O)[C@H]1C(=O)N2C(C(=O)O)=C(SCCNC=N)C[C@H]12 [IMIPENEM ANHYDROUS]
MIC50 (Providencia rettgeri): 2 µg/mL (≈ 6.68 µM)
MIC90 (Providencia rettgeri): 4 µg/mL (≈ 13.4 µM)
MIC (Streptococcus viridans): 0.015 µg/mL (≈ 0.0501 µM)
MIC50 (Streptococcus viridans): 0.015 µg/mL (≈ 0.0501 µM)
MIC90 (Streptococcus viridans): 0.12 µg/mL (≈ 0.401 µM)
MIC (Streptococcus pneumoniae [1]): 0.015 µg/mL (≈ 0.0501 µM)
MIC50 (Streptococcus pneumoniae [1]): 0.015 µg/mL (≈ 0.0501 µM)
MIC90 (Streptococcus pneumoniae [1]): 0.015 µg/mL (≈ 0.0501 µM)
MIC50 (Escherichia coli): 0.12 µg/mL (≈ 0.401 µM)
MIC90 (Escherichia coli): 0.25 µg/mL (≈ 0.835 µM)
MIC50 (Staphylococcus aureus [2]): 0.25 µg/mL (≈ 0.835 µM)
MIC90 (Staphylococcus aureus [2]): 32 µg/mL (≈ 107 µM)
MIC50 (Streptococcus pneumoniae [3]): 0.03 µg/mL (≈ 0.1 µM)
MIC90 (Streptococcus pneumoniae [3]): 0.06 µg/mL (≈ 0.2 µM)
MIC50 (Providencia stuartii): 2 µg/mL (≈ 6.68 µM)
MIC90 (Providencia stuartii): 4 µg/mL (≈ 13.4 µM)
MIC50 (Morganella morganii): 4 µg/mL (≈ 13.4 µM)
MIC90 (Morganella morganii): 4 µg/mL (≈ 13.4 µM)
MIC50 (Klebsiella pneumoniae [4]): 0.12 µg/mL (≈ 0.401 µM)
MIC90 (Klebsiella pneumoniae [4]): 0.25 µg/mL (≈ 0.835 µM)
MIC50 (Haemophilus influenzae [5]): 0.25 µg/mL (≈ 0.835 µM)
MIC90 (Haemophilus influenzae [5]): 0.5 µg/mL (≈ 1.67 µM)
MIC (Shigella sp.): 0.12 µg/mL (≈ 0.401 µM)
MIC50 (Shigella sp.): 0.12 µg/mL (≈ 0.401 µM)
MIC90 (Shigella sp.): 0.25 µg/mL (≈ 0.835 µM)
MIC50 (Salmonella sp.): 0.25 µg/mL (≈ 0.835 µM)
MIC90 (Salmonella sp.): 0.25 µg/mL (≈ 0.835 µM)
MIC50 (Klebsiella pneumoniae [6]): 0.25 µg/mL (≈ 0.835 µM)
MIC90 (Klebsiella pneumoniae [6]): 0.5 µg/mL (≈ 1.67 µM)
MIC (Streptococcus pyogenes [7]): 0.015 µg/mL (≈ 0.0501 µM)
MIC50 (Streptococcus pyogenes [7]): 0.015 µg/mL (≈ 0.0501 µM)
MIC90 (Streptococcus pyogenes [7]): 0.015 µg/mL (≈ 0.0501 µM)
MIC50 (Enterococcus faecalis [8]): 1 µg/mL (≈ 3.34 µM)
MIC90 (Enterococcus faecalis [8]): 2 µg/mL (≈ 6.68 µM)
MIC (Pseudomonas aeruginosa [9]): 1 µg/mL (≈ 3.34 µM)
MIC50 (Pseudomonas aeruginosa [9]): 1 µg/mL (≈ 3.34 µM)
MIC90 (Pseudomonas aeruginosa [9]): 16 µg/mL (≈ 53.4 µM)
MIC50 (Proteus mirabilis): 2 µg/mL (≈ 6.68 µM)
MIC90 (Proteus mirabilis): 4 µg/mL (≈ 13.4 µM)
MIC (Streptococcus pyogenes [10]): 0.015 µg/mL (≈ 0.0501 µM)
MIC50 (Streptococcus pyogenes [10]): 0.015 µg/mL (≈ 0.0501 µM)
MIC90 (Streptococcus pyogenes [10]): 0.015 µg/mL (≈ 0.0501 µM)
MIC50 (Moraxella catarrhalis): 0.06 µg/mL (≈ 0.2 µM)
MIC90 (Moraxella catarrhalis): 0.06 µg/mL (≈ 0.2 µM)
MIC50 (Haemophilus influenzae [11]): 0.5 µg/mL (≈ 1.67 µM)
MIC90 (Haemophilus influenzae [11]): 1 µg/mL (≈ 3.34 µM)
MIC50 (Haemophilus influenzae [12]): 0.5 µg/mL (≈ 1.67 µM)
MIC90 (Haemophilus influenzae [12]): 0.5 µg/mL (≈ 1.67 µM)
MIC50 (Listeria monocytogenes): 0.06 µg/mL (≈ 0.2 µM)
MIC90 (Listeria monocytogenes): 0.06 µg/mL (≈ 0.2 µM)
MIC (Staphylococcus [13]): 0.015 µg/mL (≈ 0.0501 µM)
MIC50 (Staphylococcus [13]): 0.015 µg/mL (≈ 0.0501 µM)
MIC90 (Staphylococcus [13]): 0.03 µg/mL (≈ 0.1 µM)
MIC50 (Klebsiella aerogenes): 1 µg/mL (≈ 3.34 µM)
MIC90 (Klebsiella aerogenes): 1 µg/mL (≈ 3.34 µM)
MIC50 (Serratia marcescens): 0.5 µg/mL (≈ 1.67 µM)
MIC90 (Serratia marcescens): 1 µg/mL (≈ 3.34 µM)
MIC50 [14]: > 32 µg/mL
MIC90 [14]: > 32 µg/mL
MIC (Staphylococcus aureus [15]): 0.015 µg/mL (≈ 0.0501 µM)
MIC50 (Staphylococcus aureus [15]): 0.015 µg/mL (≈ 0.0501 µM)
MIC90 (Staphylococcus aureus [15]): 0.03 µg/mL (≈ 0.1 µM)
MIC (Streptococcus agalactiae): 0.015 µg/mL (≈ 0.0501 µM)
MIC50 (Streptococcus agalactiae): 0.015 µg/mL (≈ 0.0501 µM)
MIC90 (Streptococcus agalactiae): 0.015 µg/mL (≈ 0.0501 µM)
MIC50 (Enterococcus faecium [16]): > 32 µg/mL
MIC90 (Enterococcus faecium [16]): > 32 µg/mL
MIC50 (Enterococcus faecalis [17]): 1 µg/mL (≈ 3.34 µM)
MIC90 (Enterococcus faecalis [17]): 2 µg/mL (≈ 6.68 µM)
MIC50 (Burkholderia cepacia): 8 µg/mL (≈ 26.7 µM)
MIC90 (Burkholderia cepacia): 32 µg/mL (≈ 107 µM)
MIC50 (Streptococcus pneumoniae [18]): 0.5 µg/mL (≈ 1.67 µM)
MIC90 (Streptococcus pneumoniae [18]): 1 µg/mL (≈ 3.34 µM)
MIC50 (Staphylococcus aureus [19]): 0.25 µg/mL (≈ 0.835 µM)
MIC90 (Staphylococcus aureus [19]): > 32 µg/mL
MIC50 (Corynebacterium jeikeium): > 32 µg/mL
MIC90 (Corynebacterium jeikeium): > 32 µg/mL
MIC50 (Enterococcus faecium [20]): 4 µg/mL (≈ 13.4 µM)
MIC90 (Enterococcus faecium [20]): > 32 µg/mL
MIC50 (Streptococcus pneumoniae [21]): 0.03 µg/mL (≈ 0.1 µM)
MIC90 (Streptococcus pneumoniae [21]): 0.25 µg/mL (≈ 0.835 µM)
MIC50 (Proteus vulgaris): 2 µg/mL (≈ 6.68 µM)
MIC90 (Proteus vulgaris): 4 µg/mL (≈ 13.4 µM)
MIC50 (Enterobacter cloacae): 0.25 µg/mL (≈ 0.835 µM)
MIC90 (Enterobacter cloacae): 0.5 µg/mL (≈ 1.67 µM)
MIC (Staphylococcus aureus [22]): 1 µg/mL (≈ 3.34 µM)
MIC50 (Staphylococcus [23]): 0.25 µg/mL (≈ 0.835 µM)
MIC90 (Staphylococcus [23]): 32 µg/mL (≈ 107 µM)
MIC50 (Pseudomonas aeruginosa [24]): 8 µg/mL (≈ 26.7 µM)
MIC90 (Pseudomonas aeruginosa [24]): 16 µg/mL (≈ 53.4 µM)
